Laboratory results reported in ChEMBL document CHEMBL4251758, “Small Molecule Inhibition of MicroRNA miR-21 Rescues Chemosensitivity of Renal-Cell Carcinoma to Topotecan” (J Med Chem, 2018).
Active and inactive are the calls of the source. The calls are words filed in the database; no cut-off is given here.

Tested on: microRNA 21
Assay: Inhibition of miR-21 RNA in human HeLa cells harboring miR-21 binding sequence in 3'-UTR of firefly luciferase gene assessed as increase in luciferase expression incubated for 48 hrs by Bright-Glo luciferase reporter gene assay relative to control
Assay type: cell-based
Conditions: not given
Summary of the method: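 HeLa-miR21-Luc stable line (miR-21 site in the firefly luciferase 3′-UTR), 1000 cells per well. Compound or DMSO (0.1% final) added after overnight attachment, in triplicate, for 48 h. Bright-Glo luminescence was normalized to XTT viability (450 nm) and expressed as fold change relative to DMSO. At least three independent experiments.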

Row | Compound | fold change (FC)
1 | Nc1c(-c2nc(-c3cccs3)no2)nnn1-c1ccc(CO)cc1 | 2.14
2 | CC(C)c1cccc(-n2nnc(-c3nnc(-c4cccs4)o3)c2N)c1 | 1.72
3 | C/C(=N\O)c1cccc(-n2nnc(-c3nc(-c4ccc(OC(C)C)cc4)no3)c2N)c1 | 1.19
4 | Nc1c(-c2nc(-c3cccs3)no2)nnn1-c1ccc2ccccc2c1 | 1.39
5 | Fc1cccc(-n2cc(-c3nc(-c4cccs4)no3)nn2)c1 | 1.7
6 | Nc1c(-c2nc(-c3cccs3)no2)nnn1-c1cccc(OC(F)(F)F)c1 | 1.4
7 | CN(C)c1cccc(-n2nnc(-c3nc(-c4cccs4)no3)c2N)c1 | 2.56
8 | CCc1cccc(-n2nnc(-c3nc(-c4cccs4)no3)c2N)c1 | 1.63
9 | COc1ccc(-c2noc(-c3nnn(-c4cccc(/C(C)=N/O)c4)c3N)n2)cc1 | 1.51
10 | Nc1c(-c2nc(-c3cccs3)no2)nnn1-c1cccc(C(F)(F)F)c1 | 1.08
11 | Nc1c(-c2nc(-c3cccs3)no2)nnn1-c1cccc(O)c1 | 2.19
12 | C/C(=N\O)c1cccc(-n2nnc(-c3nc(-c4ccc(O)cc4)no3)c2N)c1 | 1.98
13 | Nc1c(-c2nnc(-c3cccs3)o2)nnn1-c1cccc(F)c1 | 1.6
14 | Nc1c(-c2nc(-c3cccs3)no2)nnn1-c1cccc(C(=O)c2ccccc2)c1 | 1.82
15 | CCOc1ccc(-c2noc(-c3nnn(-c4cccc(/C(C)=N/O)c4)c3N)n2)cc1 | 3.14
16 | CC(=O)c1cccc(-n2nnc(-c3nc(-c4cccs4)no3)c2N)c1 | 2.46
17 | Nc1c(-c2nc(-c3cccs3)no2)nnn1-c1ccccc1CO | 2.23
18 | C/C(=N\O)c1cccc(-n2nnc(-c3nc(-c4cccs4)no3)c2N)c1 | 4.54

Row | Compound | fold change (FC)
19 | COc1cccc(-n2nnc(-c3nc(-c4ccco4)no3)c2N)c1 | 2.19
20 | Nc1c(-c2nc(-c3cccs3)no2)nnn1-c1cccc(-c2ccccc2)c1 | 1.06
21 | Nc1c(-c2nc(-c3cccs3)no2)nnn1-c1cccc(CO)c1 | 1.67
22 | c1ccc(-n2cc(-c3nc(-c4cccs4)no3)nn2)cc1 | 1.41
23 | Cc1cccc(-n2nnc(-c3nc(-c4cccs4)no3)c2N)c1C | 1.89
24 | C#CCOc1cccc(-n2nnc(-c3nc(-c4cccs4)no3)c2N)c1 | 1.61
25 | Nc1c(-c2nc(-c3cccs3)no2)nnn1-c1ccccc1 | 1.01
26 | COc1cccc(-n2nnc(-c3nc(-c4cccs4)no3)c2N)c1 | 2.84
27 | C#CCOc1ccc(-n2nnc(-c3nc(-c4cccs4)no3)c2N)cc1 | 1.47
28 | COc1cccc(-n2nnc(-c3nnc(-c4cccs4)o3)c2N)c1 | 2.68
29 | COc1cccc(-n2nnc(-c3nc(-c4ccccn4)no3)c2N)c1 | 2.23
30 | C=CCOc1ccc(-c2noc(-c3nnn(-c4cccc(/C(C)=N/O)c4)c3N)n2)cc1 | 2.96
31 | COc1cccc(-n2cc(-c3nc(-c4cccs4)no3)nn2)c1 | 2.2
32 | Nc1c(-c2nc(-c3cccs3)no2)nnn1-c1cccc(F)c1 | 1.93
33 | COc1cc(OC)cc(-n2nnc(-c3nc(-c4cccs4)no3)c2N)c1 | 2.3
34 | COc1ccccc1-n1nnc(-c2nc(-c3cccs3)no2)c1N | 2.02
35 | CC(C)c1cccc(-n2nnc(-c3nc(-c4cccs4)no3)c2N)c1 | 1.82
36 | COc1cccc(-n2nnc(-c3nc(-c4ccccc4)no3)c2N)c1 | 2.19

Tested on: A498
Assay: Inhibition of colony formation of human A498 cells after 2 weeks by crystal violet staining-based microscopic analysis
Assay type: functional, cell-based
Conditions: A498, 336 h
Summary of the method: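 A498 cells, 10,000 per well, seeded in 0.45% low-melt agarose in DMEM over a 0.7% agarose base layer, containing increasing compound concentrations or DMSO (0.1% final), in triplicate. For combinations, the inhibitor was held at 10 μM. After 2 weeks, colonies were stained with 0.1% crystal violet and imaged by z-stack microscopy. Colony counts were normalized to DMSO; IC50 from sigmoidal fit.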

Row | Compound | IC50 [µM]
37 | CC[C@@]1(O)C(=O)OCc2c1cc1n(c2=O)Cc2cc3c(CN(C)C)c(O)ccc3nc2-1 [TOPOTECAN] | 2

Tested on: not listed separately
Assay: Stabilization of pre-miR-21 RNA (unknown origin) assessed as increase in melting temperature at 10 uM by UV-spectrophotometric analysis
Conditions: not given
Summary of the method: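 Melting-curve analysis of precursor miR-21 RNA run with test compound, with DMSO as the reference condition and tobramycin (10 μM) as a positive control for RNA binding and stabilisation. Read-out is the shift in melting temperature of pre-miR-21 relative to the DMSO sample.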

Row | Compound | ΔTm [°C]
38 | NC[C@H]1O[C@H](O[C@H]2[C@H](O)[C@@H](O[C@H]3O[C@H](CO)[C@@H](O)[C@H](N)[C@H]3O)[C@H](N)C[C@@H]2N)[C@H](N)C[C@@H]1O | 19

Tested on: A498
Assay: Induction of apoptosis in human A498 cells assessed as increase in caspase-3/7 activity at 1 uM after 24 hrs by Caspase-Glo 3/7 assay relative to control
Assay type: functional
Conditions: not given

Row | Compound | fold change (FC)
39 | CC[C@@]1(O)C(=O)OCc2c1cc1n(c2=O)Cc2cc3c(CN(C)C)c(O)ccc3nc2-1 [TOPOTECAN] | 3

Tested on: microRNA 21
Assay: Inhibition of miR-21 RNA (unknown origin) transfected in human HeLa cells at 0.1 to 1000 nM after 48 hrs by Bright-Glo luciferase reporter gene assay
Assay type: cell-based
Conditions: not given

Row | Compound | inhibition
40 | CC[C@@]1(O)C(=O)OCc2c1cc1n(c2=O)Cc2cc3c(CN(C)C)c(O)ccc3nc2-1 [TOPOTECAN] | inactive
